From ChEMBL document CHEMBL1140385, “Synthesis and antibacterial activity of 3-substituted-6-(3-ethyl-4-methylanilino)uracils” (J Med Chem, 2005)
In brackets after ≈: the same amount, converted by molar mass.

Legend:
Enterococcus faecalis [1] = experiment: In vitro minimum inhibitory concentration against Enterococcus faecalis upon incubation at 37 degree C for 16 to 24 hr by dissolving in DMSO (1%); assay type: functional
Method in brief: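 Log-phase E. faecalis was grown in brain-heart infusion broth and seeded at (3-7) × 10^5 CFU/mL. Duplicate 2-fold dilutions ran from 20 to 1.25 µg/mL, final 1% DMSO. After 16-24 h at 37 °C with shaking, OD600 was read.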

Staphylococcus aureus [2] = experiment: Effect on survival of staphylococcus aureus (Smith) ip-infected mice at a concentration 10 mg/kg; assay type: functional
Method in brief: (§1)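 Male pathogen-free Swiss-Webster mice (20-24 g), groups of five, infected ip with ca. 10⁸ CFU log-phase S. aureus Smith (grown 37 °C in LB, washed, in 0.5 mL LB). Single ip dose 15 min post-infection, in 10% DMSO/peanut oil or PBS. Survivors counted at 72 h post-infection.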

Enterococcus faecium [3] = experiment: In vitro minimum inhibitory concentration against Vancomycin resistant Enterococci faecium upon incubation at 37 degree C for 16 to 24 hr by dissolving in DMSO (1%); assay type: functional
Method in brief: (§2)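 Broth microdilution (modified NCCLS M7-A4). Enterococci grown to log phase in brain-heart infusion broth, seeded at (3-7) × 10⁵ CFU/mL. Compounds 2-fold diluted from DMSO stocks, 20 to 1.25 µg/mL, final 1% DMSO, in duplicate. Incubated 37 °C, 16-24 h, with shaking. OD600 read.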

Enterococcus faecium [4] = experiment: In vitro minimum inhibitory concentration against Enterococcus fecium upon incubation at 37 degree C for 16 to 24 hr by dissolving in DMSO (1%); assay type: functional; method in brief: as §2
Staphylococcus aureus [5] = experiment: Effect on survival of staphylococcus aureus (Smith) ip-infected mice at a concentration 20 mg/kg; assay type: functional; method in brief: as §1
Staphylococcus aureus [6] = experiment: In vitro minimum inhibitory concentration against Methicillin-resistant Staphylococcus aureus upon incubation at 37 degree C for 16 to 24 hr by dissolving in DMSO (1%); assay type: functional
Method in brief: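 Broth microdilution (modified NCCLS M7-A4). Staphylococci grown to log phase in Luria broth, seeded at (3-7) × 10⁵ CFU/mL. Compounds 2-fold diluted from DMSO stocks, 20 to 1.25 µg/mL, final 1% DMSO, in duplicate. Incubated 37 °C, 16-24 h, with shaking. OD600 read.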

Staphylococcus aureus [7] = experiment: In vitro minimum inhibitory concentration against Staphylococcus aureus upon incubation at 37 degree C for 16 to 24 hr by dissolving in DMSO (1%); assay type: functional
Staphylococcus aureus [8] = experiment: Serum effect on MIC against Staphylococcus aureus (Smith) as ratio of MIC value in presence and absence of 50% fetal calf serum; assay type: functional
Method in brief: (§3)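 Broth microdilution MIC was repeated with 50% fetal calf serum added to the growth medium (LB for S. aureus, brain-heart infusion broth for E. faecalis). The inoculum was (3-7) × 10^5 CFU/mL in 1% DMSO, incubated at 37 °C for 16-24 h, and read by OD600. The serum effect is the MIC with serum relative to the MIC without serum.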

Enterococcus faecalis [9] = experiment: Serum effect on MIC of compound was measured against Enterococcus faecalis as ratio of MIC value in presence and absence of 50% fetal calf serum; assay type: functional; method in brief: as §3
Bacillus subtilis = experiment: In vitro minimum inhibitory concentration against Bacillus subtilis upon incubation at 37 degree C for 16 to 24 h; assay type: functional
Staphylococcus aureus [10] = experiment: In vitro minimum inhibitory concentration against Staphylococcus aureus (Smith) upon incubation at 37 degree C for 16 to 24 hr by dissolving in DMSO (1%); assay type: functional
[11] = biological target: DNA polymerase III PolC-type (Bacillus subtilis (strain 168), UniProt P13267); experiment: Inhibitory concentration against Bacillus subtilis DNA polymerase IIIC using [3H]dTMP 250 pM (30 degree C for 10 min)
Chain of DNA polymerase III PolC-type (P13267 whole entry, the tested form may be a part): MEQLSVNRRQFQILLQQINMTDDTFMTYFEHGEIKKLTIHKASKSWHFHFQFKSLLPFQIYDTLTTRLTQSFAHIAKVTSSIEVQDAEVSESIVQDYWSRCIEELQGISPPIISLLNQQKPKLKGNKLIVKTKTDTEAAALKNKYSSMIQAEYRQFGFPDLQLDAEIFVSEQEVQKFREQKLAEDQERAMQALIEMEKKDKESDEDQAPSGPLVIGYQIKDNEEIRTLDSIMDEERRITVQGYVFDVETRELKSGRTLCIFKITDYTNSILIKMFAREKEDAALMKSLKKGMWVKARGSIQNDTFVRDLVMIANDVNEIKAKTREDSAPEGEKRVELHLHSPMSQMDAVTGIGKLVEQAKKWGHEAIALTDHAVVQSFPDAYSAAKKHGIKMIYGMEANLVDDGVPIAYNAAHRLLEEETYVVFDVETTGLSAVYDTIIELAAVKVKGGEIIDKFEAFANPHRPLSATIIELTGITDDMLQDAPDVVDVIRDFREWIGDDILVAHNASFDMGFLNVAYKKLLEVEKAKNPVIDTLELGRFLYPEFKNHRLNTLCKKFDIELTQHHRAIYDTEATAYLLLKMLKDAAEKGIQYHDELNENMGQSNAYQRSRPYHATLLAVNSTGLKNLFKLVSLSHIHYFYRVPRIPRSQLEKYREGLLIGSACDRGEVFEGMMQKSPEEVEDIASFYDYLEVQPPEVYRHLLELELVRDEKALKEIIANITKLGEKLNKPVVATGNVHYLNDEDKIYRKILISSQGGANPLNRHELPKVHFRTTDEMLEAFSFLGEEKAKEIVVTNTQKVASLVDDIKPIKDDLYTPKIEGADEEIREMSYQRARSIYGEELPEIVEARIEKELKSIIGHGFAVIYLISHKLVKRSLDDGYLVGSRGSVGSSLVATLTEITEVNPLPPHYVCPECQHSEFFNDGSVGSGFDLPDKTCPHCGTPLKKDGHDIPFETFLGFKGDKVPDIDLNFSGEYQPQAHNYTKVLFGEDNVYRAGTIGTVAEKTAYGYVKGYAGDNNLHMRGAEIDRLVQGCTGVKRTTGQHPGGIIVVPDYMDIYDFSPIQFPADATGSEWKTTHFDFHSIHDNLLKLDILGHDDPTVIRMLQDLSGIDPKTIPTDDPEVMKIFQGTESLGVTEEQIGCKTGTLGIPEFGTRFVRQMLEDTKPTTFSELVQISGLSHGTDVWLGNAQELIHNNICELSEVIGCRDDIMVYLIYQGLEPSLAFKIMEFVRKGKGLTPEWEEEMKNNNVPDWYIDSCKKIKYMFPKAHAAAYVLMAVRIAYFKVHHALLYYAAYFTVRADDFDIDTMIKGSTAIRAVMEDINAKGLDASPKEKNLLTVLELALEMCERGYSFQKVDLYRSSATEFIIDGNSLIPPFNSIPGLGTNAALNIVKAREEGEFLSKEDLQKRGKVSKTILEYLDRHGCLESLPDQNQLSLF
Method in brief: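 Homogeneous recombinant B. subtilis pol IIIC, 0.025-0.06 units, acted on activated calf thymus DNA with Mg2+, DTT, glycerol, dATP, dCTP, dTTP and [3H]dTTP, without dGTP. Compounds were serially diluted from DMSO. Reactions ran 10 min at 30 °C, were stopped with TCA-pyrophosphate, and the filter-collected precipitate was scintillation counted. Apparent Ki was read directly from this truncated assay; average standard deviation ±44%.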

Compound: CN[C@H](CC(C)C)C(=O)N[C@H]1C(=O)N[C@@H](CC(N)=O)C(=O)N[C@H]2C(=O)N[C@H]3C(=O)N[C@H](C(=O)N[C@H](C(=O)O)c4cc(O)cc(O)c4-c4cc3ccc4O)[C@H](O)c3ccc(c(Cl)c3)Oc3cc2cc(c3O[C@@H]2O[C@H](CO)[C@@H](O)[C@H](O)[C@H]2O[C@H]2C[C@](C)(N)[C@H](O)[C@H](C)O2)Oc2ccc(cc2Cl)[C@H]1O [VANCOMYCIN]
- MIC (Enterococcus faecalis [1]): 0.625 µg/mL (≈ 0.431 µM)
- Activity (Staphylococcus aureus [2]): 5
- MIC (Enterococcus faecium [3]): > 20 µg/mL
- MIC (Enterococcus faecium [4]): 1.25 µg/mL (≈ 0.863 µM)
- Activity (Staphylococcus aureus [5]): 5
- MIC (Staphylococcus aureus [6]): 0.625 µg/mL (≈ 0.431 µM)

Compound: CCc1cc(Nc2cc(=O)n(CCN3CCOCC3)c(=O)[nH]2)ccc1C
- MIC (Enterococcus faecalis [1]): 5 µg/mL (≈ 13.9 µM)
- MIC (Staphylococcus aureus [7]): 10 µg/mL (≈ 27.9 µM)
- MIC (Enterococcus faecium [3]): 5 µg/mL (≈ 13.9 µM)
- MIC+/MIC- (Staphylococcus aureus [8]): 5.5
- MIC (Staphylococcus aureus [6]): 5 µg/mL (≈ 13.9 µM)
- MIC+/MIC- (Enterococcus faecalis [9]): 2.7

Compound: CCc1cc(Nc2cc(=O)n(CCCCCOC(C)=O)c(=O)[nH]2)ccc1C
- MIC (Enterococcus faecalis [1]): 5 µg/mL (≈ 13.4 µM)
- MIC (Staphylococcus aureus [7]): 5 µg/mL (≈ 13.4 µM)
- MIC (Enterococcus faecium [3]): 3.75 µg/mL (≈ 10 µM)
- MIC (Bacillus subtilis): 0.625 µg/mL (≈ 1.67 µM)
- MIC (Enterococcus faecium [4]): 3.75 µg/mL (≈ 10 µM)
- MIC (Staphylococcus aureus [10]): 7.5 µg/mL (≈ 20.1 µM)
- Ki [11]: 68 nM
- MIC (Staphylococcus aureus [6]): 2.5 µg/mL (≈ 6.69 µM)

Compound: CCc1cc(Nc2cc(=O)n(CCCCCN)c(=O)[nH]2)ccc1C.Cl
- MIC (Enterococcus faecalis [1]): > 20 µg/mL
- MIC (Staphylococcus aureus [7]): 5 µg/mL
- MIC (Enterococcus faecium [3]): > 20 µg/mL
- MIC (Bacillus subtilis): < 1.25 µg/mL
- MIC (Enterococcus faecium [4]): 20 µg/mL
- MIC (Staphylococcus aureus [10]): 10 µg/mL
- Ki [11]: 185 nM
- MIC (Staphylococcus aureus [6]): 10 µg/mL

Compound: CCc1cc(Nc2cc(=O)n(CCCCOC)c(=O)[nH]2)ccc1C
- MIC (Enterococcus faecalis [1]): 5 µg/mL (≈ 15.1 µM)
- MIC (Staphylococcus aureus [7]): 5 µg/mL (≈ 15.1 µM)
- MIC (Enterococcus faecium [3]): 2.5 µg/mL (≈ 7.54 µM)
- MIC (Bacillus subtilis): < 1.25 µg/mL
- MIC (Enterococcus faecium [4]): 2.5 µg/mL (≈ 7.54 µM)
- MIC (Staphylococcus aureus [10]): 5 µg/mL (≈ 15.1 µM)
- MIC+/MIC- (Staphylococcus aureus [8]): 7.4
- MIC (Staphylococcus aureus [6]): 5 µg/mL (≈ 15.1 µM)

Compound: CCc1cc(Nc2cc(=O)n(CCCCCCCCCCO)c(=O)[nH]2)ccc1C
- MIC (Enterococcus faecalis [1]): > 20 µg/mL
- MIC (Staphylococcus aureus [7]): > 20 µg/mL
- MIC (Bacillus subtilis): < 1.25 µg/mL
- MIC (Enterococcus faecium [4]): > 20 µg/mL
- MIC (Staphylococcus aureus [10]): > 20 µg/mL
- Ki [11]: 51 nM

Compound: CCc1cc(Nc2cc(=O)n(CCCCNCCO)c(=O)[nH]2)ccc1C
- MIC (Enterococcus faecalis [1]): > 20 µg/mL
- MIC (Staphylococcus aureus [7]): > 20 µg/mL
- MIC (Bacillus subtilis): > 20 µg/mL
- MIC (Enterococcus faecium [4]): > 20 µg/mL
- MIC (Staphylococcus aureus [10]): > 20 µg/mL
- Ki [11]: 28 nM

Compound: CCc1cc(Nc2cc(=O)n(CCCCCCCCN3CCOCC3)c(=O)[nH]2)ccc1C
- MIC (Enterococcus faecalis [1]): 10 µg/mL (≈ 22.6 µM)
- MIC (Staphylococcus aureus [7]): 10 µg/mL (≈ 22.6 µM)
- MIC (Enterococcus faecium [3]): 5 µg/mL (≈ 11.3 µM)
- MIC (Bacillus subtilis): 2.5 µg/mL (≈ 5.65 µM)
- MIC (Enterococcus faecium [4]): 10 µg/mL (≈ 22.6 µM)
- MIC (Staphylococcus aureus [10]): 10 µg/mL (≈ 22.6 µM)
- Ki [11]: 76 nM
- MIC+/MIC- (Staphylococcus aureus [8]): >7.1
- MIC (Staphylococcus aureus [6]): 20 µg/mL (≈ 45.2 µM)
- MIC+/MIC- (Enterococcus faecalis [9]): >12.8

Compound: CCc1cc(Nc2cc(=O)n(C/C=C/CO)c(=O)[nH]2)ccc1C
- MIC (Enterococcus faecalis [1]): 5 µg/mL (≈ 15.9 µM)
- MIC (Staphylococcus aureus [7]): 10 µg/mL (≈ 31.7 µM)
- MIC (Enterococcus faecium [3]): 2.5 µg/mL (≈ 7.93 µM)
- MIC (Bacillus subtilis): 1.25 µg/mL (≈ 3.96 µM)
- MIC (Enterococcus faecium [4]): 2.5 µg/mL (≈ 7.93 µM)
- MIC (Staphylococcus aureus [10]): 5 µg/mL (≈ 15.9 µM)
- MIC+/MIC- (Staphylococcus aureus [8]): 4.8
- MIC (Staphylococcus aureus [6]): 5 µg/mL (≈ 15.9 µM)

Compound: CCc1cc(Nc2cc(=O)n(CCCOC)c(=O)[nH]2)ccc1C
- MIC (Enterococcus faecalis [1]): 5 µg/mL (≈ 15.8 µM)
- MIC (Staphylococcus aureus [7]): 2.5 µg/mL (≈ 7.88 µM)
- MIC (Enterococcus faecium [3]): 2.5 µg/mL (≈ 7.88 µM)
- MIC (Bacillus subtilis): < 1.25 µg/mL
- MIC (Enterococcus faecium [4]): 2.5 µg/mL (≈ 7.88 µM)
- MIC (Staphylococcus aureus [10]): 2.5 µg/mL (≈ 7.88 µM)
- Ki [11]: 120 nM
- MIC+/MIC- (Staphylococcus aureus [8]): 4.9
- MIC (Staphylococcus aureus [6]): 2.5 µg/mL (≈ 7.88 µM)

Compound: CCc1cc(Nc2cc(=O)n(CCCOC(C)=O)c(=O)[nH]2)ccc1C
- MIC (Enterococcus faecalis [1]): 5 µg/mL (≈ 14.5 µM)
- MIC (Staphylococcus aureus [7]): 3.75 µg/mL (≈ 10.9 µM)
- MIC (Enterococcus faecium [3]): 3.75 µg/mL (≈ 10.9 µM)
- MIC (Bacillus subtilis): 0.625 µg/mL (≈ 1.81 µM)
- MIC (Enterococcus faecium [4]): 5 µg/mL (≈ 14.5 µM)
- MIC (Staphylococcus aureus [10]): 2.5 µg/mL (≈ 7.24 µM)
- Ki [11]: 120 nM
- MIC (Staphylococcus aureus [6]): 5 µg/mL (≈ 14.5 µM)

Compound: CCc1cc(Nc2cc(=O)n(CCCCCO)c(=O)[nH]2)ccc1C
- MIC (Enterococcus faecalis [1]): 2.5 µg/mL (≈ 7.54 µM)
- MIC (Staphylococcus aureus [7]): 5 µg/mL (≈ 15.1 µM)
- MIC (Enterococcus faecium [3]): 2.5 µg/mL (≈ 7.54 µM)
- MIC (Bacillus subtilis): < 1.25 µg/mL
- MIC (Enterococcus faecium [4]): 2.5 µg/mL (≈ 7.54 µM)
- MIC (Staphylococcus aureus [10]): 2.5 µg/mL (≈ 7.54 µM)
- Ki [11]: 43 nM
- MIC+/MIC- (Staphylococcus aureus [8]): 11.6
- MIC (Staphylococcus aureus [6]): 5 µg/mL (≈ 15.1 µM)

Compound: CCc1cc(Nc2cc(=O)n(CCCCNS(=O)(=O)c3ccc(C)cc3)c(=O)[nH]2)ccc1C
- MIC (Enterococcus faecalis [1]): 5 µg/mL (≈ 10.6 µM)
- MIC (Staphylococcus aureus [7]): 5 µg/mL (≈ 10.6 µM)
- MIC (Enterococcus faecium [3]): 5 µg/mL (≈ 10.6 µM)
- MIC (Bacillus subtilis): 5 µg/mL (≈ 10.6 µM)
- MIC (Enterococcus faecium [4]): 5 µg/mL (≈ 10.6 µM)
- MIC (Staphylococcus aureus [10]): 5 µg/mL (≈ 10.6 µM)
- Ki [11]: 230 nM
- MIC (Staphylococcus aureus [6]): > 20 µg/mL
